# Results taken from paper PMC12034384 (ImmunoHorizons, 2025).
# How the values were obtained:
# Jurkat = assay: Cytotoxicity of peptides; type: cell-based, human; conditions: Fig. S1; concentrations up to 100 μM
# [1] = test system: Ramos human B lymphoma cells; assay: Spontaneous proliferation of Ramos cells; type: cell-based
# [2] = cited from earlier work
# STAP-1–ITK interaction = assay: Coimmunoprecipitation, STAP-1–ITK interaction; type: binding, human; conditions: Fig. 2G
# Jurkat cells = assay: IL-2 production after anti-CD3/anti-CD28 stimulation, ELISA; type: cell-based, human; conditions: 30 min preincubation, immobilized anti-CD3 (3 μg/ml)/anti-CD28 (1 μg/ml) 48 h, n = 4
# Summary of the method: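 Jurkat cells were kept in RPMI 1640 with 10% FBS and 50 μM 2-mercaptoethanol. They were preincubated 30 min with test peptide or control peptide, then stimulated 48 h on immobilized anti-human CD3 (OKT3, 3 μg/ml) plus anti-CD28 (CD28.8, 1 μg/ml). Human IL-2 in supernatant was measured by ELISA. Mean ± SEM of 4 independent experiments, Sidak's test.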
# EAE mice = assay: Experimental autoimmune encephalomyelitis; type: in vivo, C57BL/6 mice
# EL-4 cells = assay: Spontaneous proliferation of EL-4 cells; type: cell-based, murine; conditions: 30 min preincubation, WST-8, n = 3
# Summary of the method: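 Murine EL-4 T lymphoma cells were grown in RPMI 1640 with 10% FBS and 50 μM 2-mercaptoethanol without stimulation. They were preincubated 30 min with test or control peptide, and spontaneous proliferation was read with WST-8 reagent. Mean ± SEM of 3 independent experiments; Sidak's multiple comparisons.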
# [3] = test system: HeLa human epithelial-like cells; assay: Spontaneous proliferation of HeLa cells; type: cell-based
# murine B cells = assay: IgM-mediated IL-6 and IL-10 production in murine B cells; type: cell-based; conditions: compared with iCont-treated B cells
# mice = assay: Tolerability in treated mice; type: in vivo; conditions: within the effective concentration range; data not shown
# murine CD4+ T cells = assay: IL-2 production of murine CD4+ T cells after anti-CD3/anti-CD28, ELISA; type: cell-based; conditions: 30 min preincubation, anti-CD3/anti-CD28 48 h, n = 4
# Summary of the method: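 CD4⁺ T cells were purified from mouse spleen with a CD4⁺ isolation kit and cultured in RPMI 1640, 10% FBS, 50 μM 2-mercaptoethanol. After 30 min preincubation with test or control peptide, cells were stimulated 48 h on immobilized anti-mouse CD3 (145-2C11, 3 μg/ml) plus anti-CD28 (PV-1, 1 μg/ml). Mouse IL-2 in supernatant was measured by ELISA. Mean ± SEM, n = 4 independent experiments, Sidak's test.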
# [4] = EAE mice, 40 µg/mouse i.v., vs iCont, n = 5
# [5] = EAE mice, day 14 after MOG immunization, vs iCont, n = 10 to 12
# [6] = EAE mice, day 14 after MOG immunization, vs iCont, n = 10 to 14
sequence,measurement,setting,value
RRRRRRRRGGDLTCLTEQNSTEKNCAKFTL [N73-92],cytotoxicity,Jurkat,high cytotoxicity at the concentration of 100 μM
RRRRRRRRGGEYEHYWTELRGTTLFFYTD [N41-59],cytotoxicity,Jurkat,did not show significant cytotoxicity up to the concentration of 100 μM
RRRRRRRRGGPLYFEGFLLIKRSGYREYE [N26-43],cytotoxicity,Jurkat,high cytotoxicity from the concentration of 3 μM
RRRRRRRRGGRRIFQERLKITALPLYFEGF [N12-31],cytotoxicity,Jurkat,high cytotoxicity from the concentration of 3 μM
RRRRRRRRGGTDKKSIIYVDKLDIVDLTCL [N58-77],cytotoxicity,Jurkat,high cytotoxicity from the concentration of 3 μM
RRRRRRRRGGTTLFF [iSP1],spontaneous proliferation,[1],did not inhibit
same,stability of cell-penetrating R8 sequence in vivo,[2],unstable and easy to dissociate in vivo
same,STAP-1–ITK interaction,STAP-1–ITK interaction,suppressed
same,IL-2 production following TCR stimulation,Jurkat cells,suppressed by iSP1 treatment in a concentration-dependent manner
same,area under the curve of EAE clinical score,"EAE mice; 40 µg/mouse i.v. every other day, days 8–20, vs iCont, n = 20",significantly lower
same,demyelination in spinal cord (Luxol Fast Blue staining),EAE mice; [4],suppressed
same,immune cell infiltration in spinal cord (H&E staining),EAE mice; [4],suppressed
same,frequency of Th1 cells (IFN-γ expressing) among CD4+ cells in CNS,EAE mice; [5],significantly lower
same,frequency of Th17 cells (IL-17 expressing) among CD4+ cells in CNS,EAE mice; [5],significantly lower
same,absolute number of Th1 cells (IFN-γ expressing CD4+ T cells) in CNS,EAE mice; [6],significantly lower
same,absolute number of Th17 cells (IL-17 expressing CD4+ T cells) in CNS,EAE mice; [6],significantly lower
same,spontaneous cell proliferation,EL-4 cells,exhibited suppressed cell proliferation
same,spontaneous proliferation,[3],did not inhibit
same,IgM-mediated IL-6 production,murine B cells,no inhibition
same,IgM-mediated IL-10 production,murine B cells,no inhibition
same,abnormal phenotypes in treated mice,mice,did not show any abnormal phenotypes
same,IL-2 production upon TCR stimulation,murine CD4+ T cells,inhibited in CD4^+ T cells
